Source: ChEMBL document CHEMBL2385063, “Identification of 2-(2-(1-naphthoyl)-8-fluoro-3,4-dihydro-1H-pyrido[4,3-b]indol-5(2H)-yl)acetic acid (setipiprant/ACT-129968), a potent, selective, and orally bioavailable chemoattractant receptor-homologous molecule expressed on Th2 cells (CRTH2) antagonist” (J Med Chem, 2013)
The source made the active and inactive calls. No cut-off for these calls is given here.

biological target: T1, Prostaglandin D2 receptor 2 (Homo sapiens) (UniProt Q9Y5Y4); experiment: Selectivity factor, ratio of IC50 for recombinant human CRTH2 receptor in presence of human serum albumin to IC50 for recombinant human CRTH2 receptor in absence of human serum albumin; settings: not given
T1 sequence (whole entry): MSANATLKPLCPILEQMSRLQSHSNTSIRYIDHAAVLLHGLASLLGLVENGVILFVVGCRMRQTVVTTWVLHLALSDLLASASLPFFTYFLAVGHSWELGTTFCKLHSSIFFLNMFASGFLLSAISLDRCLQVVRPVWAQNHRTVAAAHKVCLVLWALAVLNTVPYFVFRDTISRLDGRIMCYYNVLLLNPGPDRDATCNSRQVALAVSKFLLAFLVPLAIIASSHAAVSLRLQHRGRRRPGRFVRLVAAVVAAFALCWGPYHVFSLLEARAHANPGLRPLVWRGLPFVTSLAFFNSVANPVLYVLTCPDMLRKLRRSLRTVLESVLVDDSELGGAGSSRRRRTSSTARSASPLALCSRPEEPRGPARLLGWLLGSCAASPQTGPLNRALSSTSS
Summary of the method: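 Competitive [³H]PGD₂ (2.5 nM) displacement on membranes from HEK-293 cells stably expressing hCRTh2. Buffer C was 50 mM Tris, pH 7.4, 100 mM NaCl, 1 mM EDTA and 0.1% BSA, run with or without 0.5% HSA. Membrane was 80 μg protein/well, incubated 90 min at room temperature, then filtered and counted by scintillation. Nonspecific binding was taken with 10 μM PGD₂. f_HSA = IC₅₀(HSA)/IC₅₀(buffer).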

SMILES	Ratio IC50
O=C(O)Cn1c2c(c3ccccc31)CN(C(=O)c1ccccc1)CC2	1
O=C(O)Cn1c2c(c3cc(F)cc(Cl)c31)CN(C(=O)c1cccc(Cl)c1)CC2	1
Cc1ccc2c(c1)c1c(n2CC(=O)O)CCN(C(=O)c2cccc3ccccc23)C1	38

Second part, the compound after the results:

Ratio IC50	SMILES
6	O=C(O)Cn1c2c(c3cc(C(F)(F)F)ccc31)CN(C(=O)c1cccc3ccccc13)CC2
7	O=C(O)Cn1c2c(c3cc(F)cc(Cl)c31)CN(C(=O)c1cccc3ccccc13)CC2
4	CCc1ccc(-c2ccc(C(=O)N3CCc4c(c5cccc(Cl)c5n4CC(=O)O)C3)cc2)cc1

biological target: T2, Chemoattractant receptor-homologous molecule expressed on Th2 cells (Cavia porcellus) (UniProt Q56D28); experiment: Antagonist activity at guinea pig CRTH2 receptor assessed as inhibition of calcium flux by cell-based FLIPR assay; type: functional; settings: not given
T2 sequence (whole entry): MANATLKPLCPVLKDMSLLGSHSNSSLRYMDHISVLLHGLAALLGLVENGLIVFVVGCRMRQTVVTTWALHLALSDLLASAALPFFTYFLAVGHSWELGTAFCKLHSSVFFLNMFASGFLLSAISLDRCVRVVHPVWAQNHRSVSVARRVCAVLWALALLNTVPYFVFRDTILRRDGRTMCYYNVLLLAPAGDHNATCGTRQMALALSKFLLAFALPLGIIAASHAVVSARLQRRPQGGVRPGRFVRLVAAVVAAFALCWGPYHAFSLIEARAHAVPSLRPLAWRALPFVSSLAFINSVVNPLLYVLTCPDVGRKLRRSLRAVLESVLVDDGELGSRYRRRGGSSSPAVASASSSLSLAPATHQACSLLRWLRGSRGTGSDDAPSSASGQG

SMILES	inhibition
O=C(O)Cn1c2c(c3ccccc31)CN(C(=O)c1ccccc1)CC2	Active
O=C(O)Cn1c2c(c3cc(F)cc(Cl)c31)CN(C(=O)c1cccc(Cl)c1)CC2	Active
COc1ccc2c(c1)c1c(n2CC(=O)O)CCN(C(=O)c2ccccc2)C1	Active
O=C(O)Cn1c2c(c3ccccc31)CN(C(=O)C1CCCCC1)CC2	Active
Cc1ccc2c(c1)c1c(n2CC(=O)O)CCN(C(=O)c2cccc3ccccc23)C1	Active
CC(C)c1ccc2c(c1)c1c(n2CC(=O)O)CCN(C(=O)c2ccccc2)C1	Active

Results, then the compound that gave them:

inhibition	SMILES
Active	O=C(O)Cn1c2c(c3cc(C(F)(F)F)ccc31)CN(C(=O)c1cccc3ccccc13)CC2
Active	O=C(O)Cn1c2c(c3cc(F)cc(Cl)c31)CN(C(=O)c1cccc3ccccc13)CC2
Active	CCc1ccc(-c2ccc(C(=O)N3CCc4c(c5cccc(Cl)c5n4CC(=O)O)C3)cc2)cc1

tested on: not listed separately; experiment: n-octanol-KH2PO4-Na2HPO4 buffer partition coefficient, log D of the compound at pH 7.4 by shake flask method; type: physicochemical; settings: not given

logD	SMILES
-1.2	O=C(O)Cn1c2c(c3ccccc31)CN(C(=O)c1ccccc1)CC2

tested on: not listed separately; experiment: Elimination half life in human plasma at 1 mM by HR-LC-MS analysis; type: ADME, cell-free; settings: read-out: beta t1/2

half-life [min]	SMILES
> 240	O=C(O)Cn1c2c(c3ccccc31)CN(C(=O)c1ccccc1)CC2

tested on: not listed separately; experiment: Intrinsic clearance in rat liver microsomes measured per mg of protein at 1 uM by LC/MS-MS analysis; type: ADME, Microsome; settings: read-out: CLH

microsomal CLint at 1 µM [µL/min/mg]	SMILES
< 4	O=C(O)Cn1c2c(c3ccccc31)CN(C(=O)c1ccccc1)CC2

tested on: not listed separately; experiment: Half life in simulated gastric fluid at 2 uM by LC-MS analysis; type: physicochemical; settings: not given
Summary of the method: (§1)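 Compounds were incubated in simulated gastric fluid for 1 h or simulated intestinal fluid for 4 h. Unchanged parent was quantified by LC-MS.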

half-life at 2 µM [min]	SMILES
> 60	O=C(O)Cn1c2c(c3ccccc31)CN(C(=O)c1ccccc1)CC2

tested on: not listed separately; experiment: Intrinsic clearance in human liver microsomes measured per mg of protein at 1 uM by LC/MS-MS analysis; type: ADME, Microsome; settings: read-out: CLH

microsomal CLint at 1 µM [µL/min/mg]	SMILES
5	O=C(O)Cn1c2c(c3ccccc31)CN(C(=O)c1ccccc1)CC2

biological target: T3, Prostaglandin D2 receptor 2 (Mus musculus) (UniProt Q9Z2J6); experiment: Antagonist activity at mouse CRTH2 receptor assessed as inhibition of calcium flux by cell-based FLIPR assay; type: functional; settings: not given
T3 sequence (whole entry): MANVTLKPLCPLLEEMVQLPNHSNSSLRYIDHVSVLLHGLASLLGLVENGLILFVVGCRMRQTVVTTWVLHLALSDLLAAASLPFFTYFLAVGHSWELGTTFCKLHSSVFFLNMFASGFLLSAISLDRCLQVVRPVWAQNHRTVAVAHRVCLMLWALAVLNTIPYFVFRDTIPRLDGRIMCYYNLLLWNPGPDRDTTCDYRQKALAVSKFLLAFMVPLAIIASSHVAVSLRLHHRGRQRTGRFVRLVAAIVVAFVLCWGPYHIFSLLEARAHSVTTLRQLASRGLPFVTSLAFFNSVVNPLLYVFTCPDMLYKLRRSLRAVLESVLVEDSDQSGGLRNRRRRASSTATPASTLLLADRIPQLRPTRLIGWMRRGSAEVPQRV

SMILES	inhibition
O=C(O)Cn1c2c(c3ccccc31)CN(C(=O)c1ccccc1)CC2	Active
O=C(O)Cn1c2c(c3cc(F)cc(Cl)c31)CN(C(=O)c1cccc(Cl)c1)CC2	Active
COc1ccc2c(c1)c1c(n2CC(=O)O)CCN(C(=O)c2ccccc2)C1	Active
O=C(O)Cn1c2c(c3ccccc31)CN(C(=O)C1CCCCC1)CC2	Active
Cc1ccc2c(c1)c1c(n2CC(=O)O)CCN(C(=O)c2cccc3ccccc23)C1	Active
CC(C)c1ccc2c(c1)c1c(n2CC(=O)O)CCN(C(=O)c2ccccc2)C1	Active

Now from value to compound:

inhibition	SMILES
Active	O=C(O)Cn1c2c(c3cc(C(F)(F)F)ccc31)CN(C(=O)c1cccc3ccccc13)CC2
Active	O=C(O)Cn1c2c(c3cc(F)cc(Cl)c31)CN(C(=O)c1cccc3ccccc13)CC2
Active	CCc1ccc(-c2ccc(C(=O)N3CCc4c(c5cccc(Cl)c5n4CC(=O)O)C3)cc2)cc1

tested on: not listed separately; experiment: Elimination half life in Sprague-Dawley rat plasma at 1 mM by HR-LC-MS analysis; type: ADME, cell-free; settings: read-out: beta t1/2

half-life [min]	SMILES
> 240	O=C(O)Cn1c2c(c3ccccc31)CN(C(=O)c1ccccc1)CC2

biological target: Cytochrome P450 2C9 (Homo sapiens, UniProt P11712); experiment: Inhibition of CYP2C9 in human liver microsomes assessed as diclofenac 4'-hydroxylation by LC-MS/MS analysis; type: ADME, Microsome; settings: not given
Sequence (P11712 whole entry): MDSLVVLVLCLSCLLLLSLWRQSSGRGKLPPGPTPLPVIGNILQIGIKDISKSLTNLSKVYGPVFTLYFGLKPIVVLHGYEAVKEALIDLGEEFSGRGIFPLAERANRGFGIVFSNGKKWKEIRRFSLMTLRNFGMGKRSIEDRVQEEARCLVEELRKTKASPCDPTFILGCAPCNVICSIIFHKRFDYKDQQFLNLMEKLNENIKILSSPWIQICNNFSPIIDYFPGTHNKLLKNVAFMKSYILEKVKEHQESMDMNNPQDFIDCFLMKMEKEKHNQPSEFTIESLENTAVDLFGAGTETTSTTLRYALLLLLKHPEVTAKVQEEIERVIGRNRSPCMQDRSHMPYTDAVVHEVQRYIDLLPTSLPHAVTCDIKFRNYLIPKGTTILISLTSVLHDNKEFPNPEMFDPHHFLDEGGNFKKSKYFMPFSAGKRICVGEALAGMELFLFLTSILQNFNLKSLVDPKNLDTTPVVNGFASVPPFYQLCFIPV

IC50 [µM]	SMILES
15	O=C(O)Cn1c2c(c3ccccc31)CN(C(=O)c1ccccc1)CC2

tested on: not listed separately; experiment: Intrinsic clearance in rat hepatocytes measured per 10^6 cells at 1 uM by LC/MS-MS analysis; type: ADME, cell-based, Hepatocyte; settings: read-out: CLH

hepatocyte CLint at 1 µM [µL/min/1e6 cells]	SMILES
0.9	O=C(O)Cn1c2c(c3ccccc31)CN(C(=O)c1ccccc1)CC2

tested on: not listed separately; experiment: Half life in simulated intestinal fluid at 2 uM by LC-MS analysis; type: physicochemical; settings: not given; summary of the method: as §1

half-life at 2 µM [min]	SMILES
> 240	O=C(O)Cn1c2c(c3ccccc31)CN(C(=O)c1ccccc1)CC2

biological target: T4, Prostaglandin D2 receptor 2 (Homo sapiens, UniProt Q9Y5Y4); experiment: Antagonist activity at CRTH2 receptor in human eosinophils assessed as inhibition of PGD2-induced cell shape change incubated for 1 hr prior to PGD2 induction measured after 5 mins by FACS flow cytometric analysis in presence of human plasma; settings: in the assay text read “incubated for 10 mins” for “incubated for 1 hr”
T4 sequence (Q9Y5Y4 whole entry): T1 sequence (whole entry)
Summary of the method: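 Polymorphonuclear cells isolated from healthy-donor blood on a Polymorphprep gradient (500g, 30 min), erythrocytes lysed hypotonically. Cells stained 1 h with CD49d-APC, mixed with human plasma, preincubated with antagonist, then stimulated with 15 nM PGD2 for 5 min at 37 °C. Fixed in cold 1% paraformaldehyde. Eosinophils gated by CD49d/SSC; activation read as % cells with raised forward scatter.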

IC50 [nM]	SMILES
340	Cc1ccc2c(c1)c1c(n2CC(=O)O)CCN(C(=O)c2cccc3ccccc23)C1

biological target: T4, Prostaglandin D2 receptor 2; experiment: Antagonist activity at CRTH2 receptor in human eosinophils assessed as inhibition of PGD2-induced cell shape change incubated for 10 mins prior to PGD2 induction measured after 5 mins by FACS flow cytometric analysis in presence of human plasma; settings: not given

IC50 [nM]	SMILES
180	O=C(O)Cn1c2c(c3cc(C(F)(F)F)ccc31)CN(C(=O)c1cccc3ccccc13)CC2
110	O=C(O)Cn1c2c(c3ccccc31)CN(C(=O)c1ccccc1)CC2

tested on: not listed separately; experiment: Protein binding in plasma (unknown origin); type: ADME, cell-free; settings: read-out: PPB

SMILES	fraction unbound
O=C(O)Cn1c2c(c3ccccc31)CN(C(=O)c1ccccc1)CC2	< 0.03
O=C(O)Cn1c2c(c3cc(F)cc(Cl)c31)CN(C(=O)c1cccc(Cl)c1)CC2	< 0.03
COc1ccc2c(c1)c1c(n2CC(=O)O)CCN(C(=O)c2ccccc2)C1	< 0.03
O=C(O)Cn1c2c(c3ccccc31)CN(C(=O)C1CCCCC1)CC2	< 0.03
Cc1ccc2c(c1)c1c(n2CC(=O)O)CCN(C(=O)c2cccc3ccccc23)C1	< 0.03
CC(C)c1ccc2c(c1)c1c(n2CC(=O)O)CCN(C(=O)c2ccccc2)C1	< 0.03

Results, then the compound that gave them:

fraction unbound	SMILES
< 0.03	O=C(O)Cn1c2c(c3cc(C(F)(F)F)ccc31)CN(C(=O)c1cccc3ccccc13)CC2
< 0.03	O=C(O)Cn1c2c(c3cc(F)cc(Cl)c31)CN(C(=O)c1cccc3ccccc13)CC2
< 0.03	CCc1ccc(-c2ccc(C(=O)N3CCc4c(c5cccc(Cl)c5n4CC(=O)O)C3)cc2)cc1
